The values below come from ChEMBL document CHEMBL1131446, “New 1,4-dihydropyridines conjugated to furoxanyl moieties, endowed with both nitric oxide-like and calcium channel antagonist vasodilator activities” (J Med Chem, 1998).

Structures are written as SMILES.

The target of experiment [1] is T1, Voltage-dependent L-type calcium channel subunit alpha-1D (Rattus norvegicus, UniProt P27732). The experiment can be described thus: Binding affinity for L-type [Ca2+] channels was measured through displacement of [3H]nitrendipine on rat cortex homogenates. In kind it is tissue-based. On the technique in general: Loss of bound radioactivity is the signal in a displacement assay; it reports binding, not function.
T1 sequence (P27732 whole entry): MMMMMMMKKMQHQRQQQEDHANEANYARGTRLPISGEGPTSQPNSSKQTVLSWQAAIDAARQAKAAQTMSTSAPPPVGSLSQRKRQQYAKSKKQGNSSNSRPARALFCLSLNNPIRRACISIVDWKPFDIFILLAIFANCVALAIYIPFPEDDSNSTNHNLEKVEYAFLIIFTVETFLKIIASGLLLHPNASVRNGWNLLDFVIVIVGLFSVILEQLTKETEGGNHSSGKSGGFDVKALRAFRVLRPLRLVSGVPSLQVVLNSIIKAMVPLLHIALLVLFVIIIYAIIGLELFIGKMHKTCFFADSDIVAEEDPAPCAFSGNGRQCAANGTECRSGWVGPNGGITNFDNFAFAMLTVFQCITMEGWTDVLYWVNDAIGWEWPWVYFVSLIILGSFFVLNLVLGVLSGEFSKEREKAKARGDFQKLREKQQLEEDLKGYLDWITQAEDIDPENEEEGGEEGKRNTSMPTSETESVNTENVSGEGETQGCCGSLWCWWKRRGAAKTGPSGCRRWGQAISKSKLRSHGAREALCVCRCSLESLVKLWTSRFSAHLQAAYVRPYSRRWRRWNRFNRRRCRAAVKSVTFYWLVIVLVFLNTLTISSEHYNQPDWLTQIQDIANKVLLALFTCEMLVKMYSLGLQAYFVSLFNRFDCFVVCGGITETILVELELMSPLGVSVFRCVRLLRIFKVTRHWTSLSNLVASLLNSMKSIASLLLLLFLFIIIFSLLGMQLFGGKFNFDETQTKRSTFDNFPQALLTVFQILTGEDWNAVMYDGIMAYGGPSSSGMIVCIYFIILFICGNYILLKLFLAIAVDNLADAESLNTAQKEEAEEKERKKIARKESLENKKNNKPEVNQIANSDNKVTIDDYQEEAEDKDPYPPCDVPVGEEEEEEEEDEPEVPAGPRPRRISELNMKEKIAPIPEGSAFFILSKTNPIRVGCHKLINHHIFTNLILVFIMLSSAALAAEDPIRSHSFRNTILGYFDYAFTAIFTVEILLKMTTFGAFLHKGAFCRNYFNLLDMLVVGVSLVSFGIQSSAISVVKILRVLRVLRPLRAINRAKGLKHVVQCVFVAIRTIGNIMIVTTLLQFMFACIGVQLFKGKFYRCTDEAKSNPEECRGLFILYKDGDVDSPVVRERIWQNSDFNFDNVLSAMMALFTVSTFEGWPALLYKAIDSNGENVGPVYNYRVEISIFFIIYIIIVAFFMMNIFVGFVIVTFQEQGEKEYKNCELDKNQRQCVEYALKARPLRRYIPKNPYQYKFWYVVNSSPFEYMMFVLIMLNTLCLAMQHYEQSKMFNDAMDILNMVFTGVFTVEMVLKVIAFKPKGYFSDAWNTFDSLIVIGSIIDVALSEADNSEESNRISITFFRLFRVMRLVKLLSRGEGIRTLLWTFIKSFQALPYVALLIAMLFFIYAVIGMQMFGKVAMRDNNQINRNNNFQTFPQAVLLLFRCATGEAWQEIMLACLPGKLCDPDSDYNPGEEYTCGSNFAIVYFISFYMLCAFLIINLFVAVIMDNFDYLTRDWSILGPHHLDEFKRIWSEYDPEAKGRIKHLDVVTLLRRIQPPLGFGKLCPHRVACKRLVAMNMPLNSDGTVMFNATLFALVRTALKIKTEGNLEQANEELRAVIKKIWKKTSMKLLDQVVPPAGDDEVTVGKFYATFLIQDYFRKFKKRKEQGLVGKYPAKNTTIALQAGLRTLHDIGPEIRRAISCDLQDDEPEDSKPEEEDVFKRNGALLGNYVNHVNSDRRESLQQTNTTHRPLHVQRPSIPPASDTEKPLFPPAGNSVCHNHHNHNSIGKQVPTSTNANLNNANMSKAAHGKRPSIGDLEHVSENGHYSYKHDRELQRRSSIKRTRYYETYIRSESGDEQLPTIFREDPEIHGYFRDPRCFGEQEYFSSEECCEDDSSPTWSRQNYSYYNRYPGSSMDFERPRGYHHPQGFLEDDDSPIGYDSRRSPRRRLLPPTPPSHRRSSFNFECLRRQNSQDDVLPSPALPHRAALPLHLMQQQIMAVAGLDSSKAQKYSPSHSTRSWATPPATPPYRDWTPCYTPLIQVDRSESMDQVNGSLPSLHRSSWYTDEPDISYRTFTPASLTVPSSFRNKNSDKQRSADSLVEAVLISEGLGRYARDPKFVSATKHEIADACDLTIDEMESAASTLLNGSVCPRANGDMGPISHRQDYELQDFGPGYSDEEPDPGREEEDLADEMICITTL

Experiment [2] has as its target T1, Voltage-dependent L-type calcium channel subunit alpha-1D. The experiment can be described thus: Inhibitory concentration for L-type [Ca2+] channels was measured through displacement of [3H]nitrendipine on rat cortex homogenates. In kind it is tissue-based.
The species named for experiment [3] is Rattus norvegicus. The experiment can be described thus: […]. In kind it is functional. In short, it runs like this: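 Nitrite formation measured as an index of NO release. Compound incubated in pH 7.4 buffer with a 50-fold molar excess of L-cysteine at 37 °C. After 1 h, nitrite was detected by the Griess reaction. Values are expressed as % NO₂⁻ (mol/mol).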

The species named for experiment [4] is Rattus norvegicus. The experiment can be described thus: Vasodilator activity was measured on rat aorta.
Experiment [5] is filed under the species Rattus norvegicus. The experiment can be described thus: Vasodilator activity was measured on rat aorta in the presence of methylene blue (MB).

As a reminder, the Ki is the dissociation constant of the complex between target and ligand, obtained from inhibition or displacement. A word on the IC50: it is the concentration at which inhibition is half-maximal. A word on the EC50: it is the concentration that produces a half-maximal response. Take `COC(=O)C1=C(C)N=C(C)/C(=C(/O)OC)C1c1ccccc1OCc1no[n+]([O-])c1C#N` (centres undefined): in experiment [1], the Ki worked out at 21 nM. Besides, the IC50 in experiment [2] was 27 nM. Besides, the Nitric oxide in experiment [3] was determined as 40.8%. In experiment [4], the half-maximal effective concentration (EC50) was 4.4 nM. Moreover, the “EC50 iGC” value in experiment [5] is listed as 22 nM.
For `COC(=O)C1=C(C)N=C(C)/C(=C(/O)OC)C1c1cccc(OCc2c(C)no[n+]2[O-])c1` (centres undefined) the same measures were 280 nM, 610 nM, less than 0.5%, 400 nM and 400 nM.
With `COC(=O)C1=C(C)N=C(C)/C(=C(/O)OC)C1c1ccccc1OCc1nonc1C(N)=O` (centres undefined), the Ki in experiment [1] came out at 400 nM. Also, in experiment [2], the IC50 was 880 nM. The compound further registered a concentration giving a half-maximal response (EC50) in experiment [4] of 970 nM. Also, in experiment [5], the “EC50 iGC” value came out at 910 nM.
For the compound `COC(=O)C1=C(C)N=C(C)/C(=C(/O)OC)C1c1ccccc1OCc1no[n+]([O-])c1C(N)=O` (centres undefined), the Ki in experiment [1] is 670 nM. For the same compound, the IC50 in experiment [2] amounted to 1500 nM. The compound also returned a Nitric oxide in experiment [3] of 13%. In experiment [4], this compound gave an EC50 of 550 nM. The “EC50 iGC” value in experiment [5] amounted to 940 nM.
With `COC(=O)C1=C(C)N=C(C)/C(=C(/O)OC)C1c1ccccc1OCc1nonc1C` (centres undefined), in experiment [1], the Ki turned out to be 27 nM. In addition, the IC50 in experiment [2] turned out to be 59 nM. In addition, the EC50 in experiment [4] is 41 nM. Moreover, the “EC50 iGC” value in experiment [5] is listed as 46 nM.
Turning to `COC(=O)C1=C(C)N=C(C)/C(=C(/O)OC)C1c1ccccc1OCc1no[n+]([O-])c1C` (centres undefined), the Ki in experiment [1] was found to be 18 nM. Also, the half-inhibitory concentration (IC50) in experiment [2] was found to be 40 nM. Also, the Nitric oxide in experiment [3] turned out to be 0.9%. Also, in experiment [4], the EC50 amounted to 43 nM. Also, the “EC50 iGC” value in experiment [5] worked out at 46 nM.
Regarding `COC(=O)C1=C(C)N=C(C)/C(=C(/O)OC)C1c1cccc(OCc2nonc2C#N)c1` (centres undefined), the Ki in experiment [1] is 270 nM. For the same compound, the IC50 in experiment [2] came to 590 nM. This compound also registered an EC50 in experiment [4] of 310 nM. Besides, the “EC50 iGC” value in experiment [5] turned out to be 300 nM.
Regarding `COC(=O)C1=C(C)N=C(C)/C(=C(/O)OC)C1c1cccc(OCc2c(C#N)no[n+]2[O-])c1` (centres undefined), in experiment [1], the Ki came out at 220 nM. In experiment [2], the 50% inhibitory concentration (IC50) worked out at 500 nM. In experiment [3], this compound gave a Nitric oxide of 31.5%. It took 11 nM to reach a half-maximal effect in experiment [4] (EC50).
For `COC(=O)C1=C(C)N=C(C)/C(=C(/O)OC)C1c1cccc(OCCO[N+](=O)[O-])c1` (centres undefined), in experiment [1], the Ki turned out to be 440 nM. Moreover, the IC50 in experiment [2] amounted to 970 nM. Also, the Nitric oxide in experiment [3] is less than 0.5%. Besides, in experiment [4], the EC50 was 750 nM. Also, in experiment [5], the “EC50 iGC” value is on record as 750 nM.
Turning to `COC(=O)C1=C(C)N=C(C)/C(=C(/O)OC)C1c1ccccc1OCc1nonc1C#N` (centres undefined), the Ki in experiment [1] stood at 4.7 nM. For the same compound, the IC50 in experiment [2] was determined as 10 nM. In experiment [4], this compound returned an EC50 of 6.6 nM. In addition, the “EC50 iGC” value in experiment [5] came out at 6.6 nM.
With `COC(=O)C1=C(C)N=C(C)/C(=C(/O)OC)C1c1cccc(OCc2nonc2C)c1` (centres undefined), in experiment [1], the Ki was found to be 320 nM. Moreover, the IC50 in experiment [2] amounted to 720 nM. Also, it took 640 nM to reach a half-maximal effect in experiment [4] (EC50). Further, the “EC50 iGC” value in experiment [5] is reported as 620 nM.
`COC(=O)C1=C(C)N=C(C)/C(=C(/O)OC)C1c1cccc(OCc2nonc2C(N)=O)c1` (centres undefined): in experiment [1], the Ki is 2300 nM. Also, in experiment [2], the IC50 stood at 5100 nM. The compound further showed an EC50 in experiment [4] of 3500 nM. Besides, the “EC50 iGC” value in experiment [5] was 3300 nM.
Turning to `COC(=O)C1=C(C)N=C(C)/C(=C(/O)OC)C1c1cccc(OCc2no[n+]([O-])c2C#N)c1` (centres undefined), the inhibition constant (Ki) in experiment [1] was 230 nM. For the same compound, the IC50 in experiment [2] worked out at 500 nM. Moreover, the Nitric oxide in experiment [3] turned out to be 43.8%. This compound registered a half-maximal effective concentration (EC50) in experiment [4] of 3.3 nM.
`COC(=O)C1=C(C)N=C(C)/C(=C(/O)OC)C1c1ccccc1OCc1c(C(N)=O)no[n+]1[O-]` (centres undefined): the Ki in experiment [1] came to 350 nM. Moreover, the IC50 in experiment [2] came to 780 nM. In experiment [3], the Nitric oxide was 12.3%. Also, the EC50 in experiment [4] is 560 nM. For the same compound, the “EC50 iGC” value in experiment [5] is reported as 640 nM.
Regarding `COC(=O)C1=C(C)N=C(C)/C(=C(/O)OC)C1c1cccc(OCc2no[n+]([O-])c2C(N)=O)c1` (centres undefined), the Ki in experiment [1] was 920 nM. Also, in experiment [2], the IC50 came out at 2000 nM. This compound also came in with a Nitric oxide in experiment [3] of 6%. This compound also yielded an EC50 in experiment [4] of 710 nM. Also, in experiment [5], the “EC50 iGC” value is 1500 nM.
On to `COC(=O)C1=C(C)N=C(C)/C(=C(/O)OC)C1c1cccc(OCc2c(C(N)=O)no[n+]2[O-])c1` (centres undefined), for which the Ki in experiment [1] is 1600 nM. Further, the IC50 in experiment [2] was determined as 3600 nM. The compound also yielded a Nitric oxide in experiment [3] of 7.6%. The EC50 in experiment [4] was found to be 1200 nM. The “EC50 iGC” value in experiment [5] is 3700 nM.
For `COC(=O)C1=C(C)N=C(C)/C(=C(/O)OC)C1c1ccccc1OCc1c(C)no[n+]1[O-]` (centres undefined), in that order: 32 nM, 72 nM, 1.8%, 78 nM and 76 nM.
For `COC(=O)C1=C(C)N=C(C)/C(=C(/O)OC)C1c1cccc(OCc2no[n+]([O-])c2C)c1` (centres undefined) the same measures were 370 nM, 820 nM, less than 0.5%, 500 nM and 540 nM.
For `COC(=O)C1=C(C)N=C(C)/C(=C(/O)OC)C1c1ccccc1OCCO[N+](=O)[O-]` (centres undefined) the same measures were 38 nM, 85 nM, less than 0.5%, 56 nM and 54 nM.
As to `COC(=O)C1=C(C)N=C(C)/C(=C(/O)OC)C1c1ccccc1OCc1c(C#N)no[n+]1[O-]` (centres undefined), the Ki in experiment [1] stood at 30 nM. Further, the concentration for half-maximal inhibition (IC50) in experiment [2] stood at 67 nM. For the same compound, in experiment [3], the Nitric oxide is given as 24%. Further, the EC50 in experiment [4] came to 9.4 nM. Moreover, the “EC50 iGC” value in experiment [5] stood at 50 nM.
In turn, `COC(=O)C1=C(C)NC(C)=C(C(=O)OC)C1c1ccccc1[N+](=O)[O-]` [NIFEDIPINE] had an EC50 in experiment [4] of 3.2 nM. Besides, in experiment [5], the “EC50 iGC” value turned out to be 3.4 nM.
